Reference: ChEMBL document CHEMBL4261658, “4-Hydroxy-3-nitro-5-ureido-benzenesulfonamides Selectively Target the Tumor-Associated Carbonic Anhydrase Isoforms IX and XII Showing Hypoxia-Enhanced Antiproliferative Profiles” (J Med Chem, 2018)

What was measured:
[1] = tested on: HT-29; assay: Cytotoxicity against human HT-29 cells assessed as cell viability at 100 uM after 48 hrs under hypoxic conditions by MTT assay (reference value: 100%); assay type: functional; conditions: Homo sapiens, HT-29, 48 h; read-out: Activity
Procedure, shortened: (§1)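 Cells cultured in high-glucose DMEM with 20% FBS at 37 °C and 5% CO2, seeded at 1x10^4/well, then dosed 24 h later (0–200 μM) for 48 h. Hypoxia: 1% O2, 5% CO2, balance N2 in a hypoxic workstation; normoxia: 20% O2 in air, 5% CO2. MTT (1 mg/ml) for 30 min at 37 °C, formazan dissolved in DMSO, A550. Untreated control set to 100%; quadruplicates, ≥3 cell batches, mean ± S.E.M.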

[2] = tested on: MDA-MB-231; assay: Cytotoxicity against human MDA-MB-231 cells assessed as cell viability at 30 uM after 48 hrs under normoxic conditions by MTT assay (reference value: 100%); assay type: functional; conditions: MDA-MB-231, 48 h, read-out: Activity; procedure, shortened: as §1
[3] = tested on: PC-3; assay: Cytotoxicity against human PC3 cells assessed as cell viability at 200 uM after 48 hrs under hypoxic conditions by MTT assay (reference value: 100%); assay type: functional; conditions: PC-3, 48 h, read-out: Activity; procedure, shortened: as §1
[4] = tested on: HT-29; assay: Cytotoxicity against human HT-29 cells assessed as cell viability at 100 uM after 48 hrs under normoxic conditions by MTT assay (reference value: 100%); assay type: functional; conditions: Homo sapiens, HT-29, 48 h; read-out: Activity; procedure, shortened: as §1
[5] = tested on: PC-3; assay: Cytotoxicity against human PC3 cells assessed as cell viability at 100 uM after 48 hrs under hypoxic conditions by MTT assay (reference value: 100%); assay type: functional; conditions: PC-3, 48 h, read-out: Activity; procedure, shortened: as §1
[6] = tested on: HT-29; assay: Cytotoxicity against human HT-29 cells assessed as reduction in cell viability after 48 hrs under normoxic conditions by MTT assay; assay type: functional, cell-based; conditions: for IC50: HT-29, 48 h; procedure, shortened: as §1
[7] = tested on: MDA-MB-231; assay: Cytotoxicity against human MDA-MB-231 cells assessed as reduction in cell viability after 48 hrs under hypoxic conditions by MTT assay; assay type: functional, cell-based; conditions: for IC50: MDA-MB-231, 48 h; procedure, shortened: as §1
[8] = tested on: MDA-MB-231; assay: Cytotoxicity against human MDA-MB-231 cells assessed as cell viability at 100 uM after 48 hrs under hypoxic conditions by MTT assay (reference value: 100%); assay type: functional; conditions: MDA-MB-231, 48 h, read-out: Activity; procedure, shortened: as §1
[9] = tested on: MDA-MB-231; assay: Cytotoxicity against human MDA-MB-231 cells assessed as reduction in cell viability after 48 hrs under normoxic conditions by MTT assay; assay type: functional, cell-based; conditions: for IC50: MDA-MB-231, 48 h; procedure, shortened: as §1
[10] = tested on: MDA-MB-231; assay: Cytotoxicity against human MDA-MB-231 cells assessed as cell viability at 30 uM after 48 hrs under hypoxic conditions by MTT assay (reference value: 100%); assay type: functional; conditions: MDA-MB-231, 48 h, read-out: Activity; procedure, shortened: as §1
[11] = tested on: PC-3; assay: Cytotoxicity against human PC3 cells assessed as cell viability at 200 uM after 48 hrs under normoxic conditions by MTT assay (reference value: 100%); assay type: functional; conditions: PC-3, 48 h, read-out: Activity; procedure, shortened: as §1
[12] = tested on: HT-29; assay: Cytotoxicity against human HT-29 cells assessed as reduction in cell viability after 48 hrs under hypoxic conditions by MTT assay; assay type: functional, cell-based; conditions: for IC50: HT-29, 48 h; procedure, shortened: as §1
[13] = tested on: MDA-MB-231; assay: Cytotoxicity against human MDA-MB-231 cells assessed as cell viability at 200 uM after 48 hrs under hypoxic conditions by MTT assay (reference value: 100%); assay type: functional; conditions: MDA-MB-231, 48 h, read-out: Activity; procedure, shortened: as §1
[14] = molecular target: Carbonic anhydrase 9 (Homo sapiens, UniProt Q16790); assay: Inhibition of carbonic anhydrase 9 (unknown origin) preincubated for 15 mins by stopped flow CO2 hydration assay
[15] = tested on: PC-3; assay: Cytotoxicity against human PC3 cells assessed as cell viability at 100 uM after 48 hrs under normoxic conditions by MTT assay (reference value: 100%); assay type: functional; conditions: PC-3, 48 h, read-out: Activity; procedure, shortened: as §1
[16] = species: Homo sapiens; assay: Selectivity ratio of Ki for carbonic anhydrase 2 (unknown origin) to Ki for carbonic anhydrase 9 (unknown origin)
[17] = tested on: HT-29; assay: Cytotoxicity against human HT-29 cells assessed as cell viability at 200 uM after 48 hrs under normoxic conditions by MTT assay (reference value: 100%); assay type: functional; conditions: Homo sapiens, HT-29, 48 h; read-out: Activity; procedure, shortened: as §1
[18] = tested on: PC-3; assay: Cytotoxicity against human PC3 cells assessed as reduction in cell viability after 48 hrs under normoxic conditions by MTT assay; assay type: functional, cell-based; conditions: for IC50: PC-3, 48 h; procedure, shortened: as §1
[19] = tested on: HT-29; assay: Cytotoxicity against human HT-29 cells assessed as cell viability at 200 uM after 48 hrs under hypoxic conditions by MTT assay (reference value: 100%); assay type: functional; conditions: Homo sapiens, HT-29, 48 h; read-out: Activity; procedure, shortened: as §1
[20] = tested on: HT-29; assay: Cytotoxicity against human HT-29 cells assessed as cell viability at 30 uM after 48 hrs under normoxic conditions by MTT assay (reference value: 100%); assay type: functional; conditions: Homo sapiens, HT-29, 48 h; read-out: Activity; procedure, shortened: as §1
[21] = tested on: PC-3; assay: Cytotoxicity against human PC3 cells assessed as cell viability at 30 uM after 48 hrs under normoxic conditions by MTT assay (reference value: 100%); assay type: functional; conditions: PC-3, 48 h, read-out: Activity; procedure, shortened: as §1
[22] = molecular target: Carbonic anhydrase 12 (Homo sapiens, UniProt O43570)
[23] = tested on: MDA-MB-231; assay: Cytotoxicity against human MDA-MB-231 cells assessed as cell viability at 100 uM after 48 hrs under normoxic conditions by MTT assay (reference value: 100%); assay type: functional; conditions: MDA-MB-231, 48 h, read-out: Activity; procedure, shortened: as §1
[24] = tested on: MDA-MB-231; assay: Cytotoxicity against human MDA-MB-231 cells assessed as cell viability at 200 uM after 48 hrs under normoxic conditions by MTT assay (reference value: 100%); assay type: functional; conditions: MDA-MB-231, 48 h, read-out: Activity; procedure, shortened: as §1
[25] = tested on: PC-3; assay: Cytotoxicity against human PC3 cells assessed as cell viability at 30 uM after 48 hrs under hypoxic conditions by MTT assay (reference value: 100%); assay type: functional; conditions: PC-3, 48 h, read-out: Activity; procedure, shortened: as §1
[26] = tested on: PC-3; assay: Cytotoxicity against human PC3 cells assessed as reduction in cell viability after 48 hrs under hypoxic conditions by MTT assay; assay type: functional, cell-based; conditions: for IC50: PC-3, 48 h; procedure, shortened: as §1
[27] = tested on: HT-29; assay: Cytotoxicity against human HT-29 cells assessed as cell viability at 30 uM after 48 hrs under hypoxic conditions by MTT assay (reference value: 100%); assay type: functional; conditions: Homo sapiens, HT-29, 48 h; read-out: Activity; procedure, shortened: as §1
[28] = molecular target: Carbonic anhydrase 1 (Homo sapiens, UniProt P00915); assay: Inhibition of recombinant human cytosolic carbonic anhydrase 1 preincubated for 15 mins by stopped flow CO2 hydration assay
Carbonic anhydrase 1, sequence (P00915 whole entry): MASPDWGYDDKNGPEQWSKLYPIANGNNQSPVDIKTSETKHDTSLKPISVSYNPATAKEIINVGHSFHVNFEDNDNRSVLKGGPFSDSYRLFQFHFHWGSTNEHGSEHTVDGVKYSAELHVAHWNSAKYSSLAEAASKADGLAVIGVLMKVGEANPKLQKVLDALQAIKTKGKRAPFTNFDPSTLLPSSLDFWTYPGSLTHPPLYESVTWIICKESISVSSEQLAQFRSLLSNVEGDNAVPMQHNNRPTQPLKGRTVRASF

Carbonic anhydrase 12, sequence (O43570 whole entry): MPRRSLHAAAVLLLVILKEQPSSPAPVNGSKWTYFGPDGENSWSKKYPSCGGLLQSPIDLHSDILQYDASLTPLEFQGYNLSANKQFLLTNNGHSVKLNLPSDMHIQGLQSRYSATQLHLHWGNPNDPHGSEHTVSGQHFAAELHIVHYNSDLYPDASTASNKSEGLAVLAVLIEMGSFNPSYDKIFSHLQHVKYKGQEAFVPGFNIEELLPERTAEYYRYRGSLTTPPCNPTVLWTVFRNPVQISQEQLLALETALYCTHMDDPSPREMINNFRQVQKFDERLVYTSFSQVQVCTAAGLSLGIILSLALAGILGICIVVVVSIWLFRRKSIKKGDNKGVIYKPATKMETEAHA

Row | Structure (SMILES) | viability at 100 µM [1] | viability at 30 µM [2] | viability at 200 µM [3] | viability at 100 µM [4] | viability at 100 µM [5] | Activity [6] | IC50 [6] | Activity [7] | IC50 [7] | viability at 100 µM [8] | Activity [9] | IC50 [9] | viability at 30 µM [10] | viability at 200 µM [11] | Activity [12] | IC50 [12] | viability at 200 µM [13] | Ki [14] | viability at 100 µM [15] | Ki [22] | also measured
1 | NS(=O)(=O)c1cc(NC(=O)NCCc2ccccc2)c(O)c([N+](=O)[O-])c1 | 57.3% | 108% | 61.9% | 85.8% | 62.7% | Dose-dependent effect | > 200 µM | Dose-dependent effect | 194 µM | 79.8% | Dose-dependent effect | > 200 µM | 72% | 63.5% | Dose-dependent effect | > 200 µM | 48.2% | 0.11 µM | 68.5% | 0.31 µM | Ratio Ki [16]: 28; viability at 200 µM [17]: 80.7%; Activity [18]: Dose-dependent effect; IC50 [18]: > 200 µM; viability at 200 µM [19]: 53.8%; viability at 30 µM [20]: 97.6%; viability at 30 µM [21]: 115%; viability at 100 µM [23]: 107%; viability at 200 µM [24]: 85.1%; viability at 30 µM [25]: 85.2%; Activity [26]: Dose-dependent effect; IC50 [26]: > 200 µM; viability at 30 µM [27]: 76.7%
2 | NS(=O)(=O)c1cc(NC(=O)Nc2ccc3c(c2)OCO3)c(O)c([N+](=O)[O-])c1 | 22.8% | 105% | 70.2% | 62.7% | 77.5% | Dose-dependent effect | > 200 µM | Dose-dependent effect | > 200 µM | 92.2% | Dose-dependent effect | > 200 µM | 105% | 61.6% | Dose-dependent effect | 79.5 µM | 67.5% | 0.15 µM | 65.9% | 0.25 µM | Ratio Ki [16]: 30; viability at 200 µM [17]: 60.4%; Activity [18]: Dose-dependent effect; IC50 [18]: > 200 µM; viability at 200 µM [19]: 24.6%; viability at 30 µM [20]: 71.5%; Ki [28]: > 50 µM; viability at 30 µM [21]: 80.1%; viability at 100 µM [23]: 95%; viability at 200 µM [24]: 103%; viability at 30 µM [25]: 101%; Activity [26]: Dose-dependent effect; IC50 [26]: > 200 µM; viability at 30 µM [27]: 28.3%
3 | NS(=O)(=O)c1cc(NC(=O)NCc2ccco2)c(O)c([N+](=O)[O-])c1 | – | – | – | – | – | – | – | – | – | – | – | – | – | – | – | – | – | 0.39 µM | – | 0.53 µM | Ki [28]: > 50 µM
4 | NS(=O)(=O)c1cc(NC(=O)Nc2c(F)c(F)c(F)c(F)c2F)c(O)c([N+](=O)[O-])c1 | 70.2% | 95.7% | 50.6% | 102% | 53.2% | Dose-dependent effect | > 200 µM | Dose-dependent effect | 101 µM | 50.2% | Dose-dependent effect | > 200 µM | 56.2% | 60.2% | Dose-dependent effect | > 200 µM | 40.5% | 0.29 µM | 61.7% | 0.08 µM | viability at 200 µM [17]: 99.6%; Activity [18]: Dose-dependent effect; IC50 [18]: > 200 µM; viability at 200 µM [19]: 65.3%; viability at 30 µM [20]: 106%; viability at 30 µM [21]: 69%; viability at 100 µM [23]: 66.7%; viability at 200 µM [24]: 60.2%; viability at 30 µM [25]: 63.2%; Activity [26]: Dose-dependent effect; IC50 [26]: > 200 µM; viability at 30 µM [27]: 75.6%
